Assay results from ChEMBL document CHEMBL4261527, “Benzylsulfanyl benzo-heterocycle amides and hydrazones as new agents against drug-susceptible and resistant Mycobacterium tuberculosis” (Medchemcomm, 2017).
In brackets after ≈: the same amount, converted by molar mass. Activity calls are given as the source filed them. The calls are words filed in the database; no cut-off is given here.

Columns and labels:
[1] = system: Mycobacterium tuberculosis; experiment: Antimycobacterial activity against multidrug-resistant Mycobacterium tuberculosis clinical isolate; format: functional
Outline: (§1)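 Clinical isolates coded 960 (drug-susceptible), 330 (MDR) and 431 (XDR); MIC reported in μM.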

[2] = system: Mycobacterium tuberculosis; experiment: Antimycobacterial activity against extensively drug-resistant Mycobacterium tuberculosis clinical isolate; format: functional; outline: as §1
[3] = system: Mycobacterium tuberculosis; experiment: Potency index, ratio of ftivazide MIC to test compound MIC for extensively drug-resistant Mycobacterium tuberculosis clinical isolate; format: functional
[4] = system: Mycobacterium tuberculosis; experiment: Potency index, ratio of isoniazid MIC to test compound MIC for extensively drug-resistant Mycobacterium tuberculosis clinical isolate; format: functional
[5] = system: Mycobacterium tuberculosis; experiment: Antimycobacterial activity against ethambutol-resistant Mycobacterium tuberculosis ATCC 35837 by resazurin dye based fluorimetric method; format: functional
[6] = system: Mycobacterium tuberculosis; experiment: Antimycobacterial activity against ethionamide-resistant Mycobacterium tuberculosis ATCC 35830 by resazurin dye based fluorimetric method; format: functional
[7] = system: Mycobacterium tuberculosis; experiment: Antimycobacterial activity against kanamycin-resistant Mycobacterium tuberculosis ATCC 35827 by resazurin dye based fluorimetric method; format: functional
[8] = system: Mycobacterium tuberculosis; experiment: Antimycobacterial activity against streptomycin-resistant Mycobacterium tuberculosis ATCC 35820 by resazurin dye based fluorimetric method; format: functional
[9] = system: Mycobacterium tuberculosis; experiment: Antimycobacterial activity against rifampicin-resistant Mycobacterium tuberculosis H37Rv by resazurin dye based fluorimetric method; format: functional
[10] = system: Mycobacterium tuberculosis; experiment: Antitubercular activity against Mycobacterium tuberculosis H37Ra harboring pTYOK infected in Balb/c mouse assessed as bacterial growth inhibition at 3.1 mg/kg qd measured at 2 days interval for 6 days by luminometric method; format: functional, organism-based
Outline: (§2)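 Mice infected with marker-free autoluminescent Mtb H37Ra and dosed once daily for 6 consecutive days; vehicle CMC-Na. Read-out is the luminescence ratio RLU on day n over RLU on day 0, plotted against days after the first treatment.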

[11] = system: Mycobacterium tuberculosis; experiment: Antitubercular activity against Mycobacterium tuberculosis H37Ra harboring pTYOK infected in Balb/c mouse assessed as bacterial growth inhibition at 10 mg/kg qd measured at 2 days interval for 6 days by luminometric method; format: functional, organism-based; outline: as §2

| SMILES | MIC [1] [µM] | MIC [2] [µM] | Ratio [3] | Ratio [4] | MIC [5] [µg/mL] | MIC [6] [µg/mL] | MIC [7] [µg/mL] | MIC [8] [µg/mL] | MIC [9] [µg/mL] | growth inhibition (GI) [10] | growth inhibition (GI) [11] |
| --- | --- | --- | --- | --- | --- | --- | --- | --- | --- | --- | --- |
| O=C(N/N=C/c1ccc(CSc2nc3ccccc3o2)cc1)c1ccncc1 | 6.4 (≈ 2.49 µg/mL) | 3.2 (≈ 1.24 µg/mL) | 10 | 20 | 0.156 (≈ 0.402 µM) | 1.25 (≈ 3.22 µM) | 0.156 (≈ 0.402 µM) | 0.156 (≈ 0.402 µM) | 0.312 (≈ 0.803 µM) | Active | – |
| CO[C@H]1/C=C/O[C@@]2(C)Oc3c(C)c(O)c4c(O)c(c(/C=N/N5CCN(C)CC5)c(O)c4c3C2=O)NC(=O)/C(C)=C\C=C\[C@H](C)[C@H](O)[C@@H](C)[C@@H](O)[C@@H](C)[C@H](OC(C)=O)[C@@H]1C [RIFAMPIN] | > 19 | > 19 | – | – | – | – | – | – | – | – | Active |
| NNC(=O)c1ccncc1 [ISONIAZID] | 8 (≈ 1.1 µg/mL) | 64 (≈ 8.78 µg/mL) | – | – | – | – | – | – | – | – | – |
| O=C(N/N=C/c1ccc(CSc2nc3ccccc3[nH]2)cc1)c1ccncc1 | 6.4 (≈ 2.48 µg/mL) | > 12.8 | – | – | 0.156 (≈ 0.403 µM) | 1.25 (≈ 3.23 µM) | 0.156 (≈ 0.403 µM) | 0.156 (≈ 0.403 µM) | 0.312 (≈ 0.805 µM) | – | – |
| COc1cc(/C=N/NC(=O)c2ccncc2)ccc1O [FTIVAZIDE] | 16 (≈ 4.34 µg/mL) | 32 (≈ 8.68 µg/mL) | – | – | 0.312 (≈ 1.15 µM) | 1.25 (≈ 4.61 µM) | 0.156 (≈ 0.575 µM) | 0.312 (≈ 1.15 µM) | 0.312 (≈ 1.15 µM) | – | – |
| O=C(NCc1ccc(CSc2nc3ccccc3o2)cc1)c1ccncc1 | 2 (≈ 0.751 µg/mL) | 16 (≈ 6.01 µg/mL) | – | – | – | – | – | – | – | – | – |
| O=C(N/N=C/c1ccc(CSc2nc3ccccc3s2)cc1)c1ccncc1 | 6.4 (≈ 2.59 µg/mL) | > 12.8 | – | – | 0.312 (≈ 0.771 µM) | 1.25 (≈ 3.09 µM) | 0.312 (≈ 0.771 µM) | 0.312 (≈ 0.771 µM) | 0.625 (≈ 1.55 µM) | – | – |
